Assay results: ChEMBL document CHEMBL1671864, “First assessment in humans of the safety, tolerability, pharmacokinetics, and ex vivo pharmacodynamic antimalarial activity of the new artemisinin derivative artemisone” (Antimicrob Agents Chemother, 2008)
Values after ≈ are worked out from the molar mass of the structure shown.

Columns and labels:
Plasma [1] = test: Tmax in healthy human plasma assessed as metabolite BAY 78-1788 Tmax at 80 mg, po administered as four 20 mg immediate release tablets daily for 3 days during 10 hrs overnight fasting state measured after 1 day; assay type: ADME, organism-based; settings: in vivo, 24 h
How it was run: (§1)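 Healthy Caucasian men (8 active, 4 placebo per dose) dosed with tablets daily for 3 days after 10-h fast. Lithium-heparin plasma sampled predose and 0.25–14 h after day-1 and day-3 doses, stored frozen. Parent and M1–M3 quantified by LC/MS-MS in positive-ion MRM. Tmax taken directly from observed individual data.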

Plasma [2] = test: Ratio of AUC (0 to infinity) for metabolite BAY 78-1788 to AUC (0 to infinity) for compound in healthy human plasma at 40 mg, po administered as single dose for 3 days measured after 3 days; assay type: ADME, organism-based; settings: in vivo, 72 h
How it was run: (§2)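 Healthy Caucasian men (8 active, 4 placebo per dose) dosed with tablets daily for 3 days after 10-h fast. Plasma sampled 0.25–14 h after first and last doses. Parent and metabolites M1–M3 measured by LC/MS-MS (200 µl plasma). Metabolic ratio is metabolite AUC0-∞ divided by parent AUC0-∞ (log-linear trapezoidal, extrapolated by last concentration/kel). First vs third dose compared by paired t test.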

Plasma [3] = test: Tmax in healthy human plasma assessed as metabolite BAY 78-1788 Tmax at 40 mg, po administered as two 20 mg immediate release tablets daily for 3 days during 10 hrs overnight fasting state measured after 1 day; assay type: ADME, organism-based; settings: in vivo, 24 h; how it was run: as §1
Plasma [4] = test: Ratio of AUC (0 to infinity) for metabolite BAY 78-1788 to AUC (0 to infinity) for compound in healthy human plasma at 80 mg, po administered as single dose for 3 days measured after 3 days; assay type: ADME, organism-based; settings: in vivo, 72 h; how it was run: as §2
Plasma [5] = test: AUC in healthy human plasma assessed as metabolite BAY 78-1788 AUC at 80 mg, po administered as four 20 mg immediate release tablets daily for 3 days during 10 hrs overnight fasting state measured after 3 day; assay type: ADME, organism-based; set-up: dose 80 mg, time < 10 hr, route oral; settings: in vivo
How it was run: (§3)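 Healthy Caucasian male volunteers took 40 mg (two 20-mg IR tablets) or 80 mg (four tablets) orally once daily for 3 days, with 240 ml water after a 10-h fast. Plasma was sampled predose to 14 h after the first and last doses. M1/M2/M3 were quantified by LC/MS-MS MRM against a D4-labelled internal standard. Cmax was read from observed data and AUC by log-linear trapezoidal rule, noncompartmental, geometric means.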

Plasma [6] = test: AUC (0 to infinity) in healthy human plasma assessed as metabolite BAY 78-1788 AUC (0 to infinity) at 80 mg, po administered as single ascending doses during 10 hrs overnight fasting state; assay type: ADME, organism-based; set-up: dose 80 mg, time infinity, route oral; settings: in vivo
How it was run: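 Healthy Caucasian male volunteers, single oral dose of 80 mg as four 20-mg immediate-release tablets, taken with 240 ml water after a 10-h overnight fast. Lithium-heparin venous blood was drawn predose and at 0.25–14 h, and plasma was stored frozen. Metabolites M1/M2/M3 were measured by LC/MS-MS (positive-ion MRM, deuterated internal standard). Noncompartmental analysis, AUC by log-linear trapezoidal rule extrapolated to infinity (Clast/kel), geometric means.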

Plasma [7] = test: Cmax in healthy human plasma assessed as metabolite BAY 78-1788 Cmax at 40 mg, po administered as two 20 mg immediate release tablets daily for 3 days during 10 hrs overnight fasting state measured after 3 day; assay type: ADME, organism-based; set-up: dose 40 mg, route oral; settings: in vivo, 72 h
How it was run: (§4)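 Healthy Caucasian males took tablets once daily for 3 days with 240 ml water after a 10-h fast. Heparinised blood was drawn predose and at 0.25–14 h after the first and last doses. Plasma parent drug and metabolites M1–M3 were measured by LC/MS-MS (MRM, deuterated internal standard). Noncompartmental analysis gave Cmax observed, t1/2 = 0.693/kel and MRT = AUMC/AUC. Values are geometric means.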

Plasma [8] = test: Cmax in healthy human plasma assessed as metabolite BAY 78-1788 Cmax at 40 mg, po administered as two 20 mg immediate release tablets daily for 3 days during 10 hrs overnight fasting state measured after 1 day; assay type: ADME, organism-based; set-up: dose 40 mg, route oral; settings: in vivo, 24 h; how it was run: as §3
Plasma [9] = test: Half life in healthy human plasma assessed as metabolite BAY 78-1788 Half life at 40 mg, po administered as two 20 mg immediate release tablets daily for 3 days during 10 hrs overnight fasting state measured after 1 day; assay type: ADME, organism-based; settings: in vivo; how it was run: as §4
Plasma [10] = test: AUC in healthy human plasma assessed as metabolite BAY 78-1788 AUC at 40 mg, po administered as two 20 mg immediate release tablets daily for 3 days during 10 hrs overnight fasting state measured after 3 day; assay type: ADME, organism-based; set-up: dose 40 mg, time < 10 hr, route oral; settings: in vivo; how it was run: as §3
Plasma [11] = test: AUC in healthy human plasma assessed as metabolite BAY 78-1788 AUC at 40 mg, po administered as two 20 mg immediate release tablets daily for 3 days during 10 hrs overnight fasting state measured after 1 day; assay type: ADME, organism-based; set-up: dose 40 mg, time < 10 hr, route oral; settings: in vivo; how it was run: as §3
Plasma [12] = test: AUC in healthy human plasma assessed as metabolite BAY 78-1788 AUC at 80 mg, po administered as four 20 mg immediate release tablets daily for 3 days during 10 hrs overnight fasting state measured after 1 day; assay type: ADME, organism-based; set-up: dose 80 mg, time < 10 hr, route oral; settings: in vivo; how it was run: as §3
Plasma [13] = test: Tmax in healthy human plasma assessed as metabolite BAY 78-1788 Tmax at 80 mg, po administered as four 20 mg immediate release tablets daily for 3 days during 10 hrs overnight fasting state measured after 3 day; assay type: ADME, organism-based; settings: in vivo, 72 h; how it was run: as §1
Plasma [14] = test: Tmax in healthy human plasma assessed as metabolite BAY 78-1788 Tmax at 40 mg, po administered as two 20 mg immediate release tablets daily for 3 days during 10 hrs overnight fasting state measured after 3 day; assay type: ADME, organism-based; settings: in vivo, 72 h; how it was run: as §1
Plasma [15] = test: Half life in healthy human plasma assessed as metabolite BAY 78-1788 Half life at 80 mg, po administered as four 20 mg immediate release tablets daily for 3 days during 10 hrs overnight fasting state measured after 1 day; assay type: ADME, organism-based; settings: in vivo, 24 h; how it was run: as §4
Plasma [16] = test: Cmax in healthy human plasma assessed as metabolite BAY 78-1788 Cmax at 80 mg, po administered as four 20 mg immediate release tablets daily for 3 days during 10 hrs overnight fasting state measured after 1 day; assay type: ADME, organism-based; set-up: dose 80 mg, route oral; settings: in vivo, 24 h; how it was run: as §4
Plasma [17] = test: Half life in healthy human plasma assessed as metabolite BAY 78-1788 Half life at 80 mg, po administered as four 20 mg immediate release tablets daily for 3 days during 10 hrs overnight fasting state measured after 3 day; assay type: ADME, organism-based; settings: in vivo, 72 h; how it was run: as §4
Plasma [18] = test: Half life in healthy human plasma assessed as metabolite BAY 78-1788 Half life at 40 mg, po administered as two 20 mg immediate release tablets daily for 3 days during 10 hrs overnight fasting state measured after 3 day; assay type: ADME, organism-based; settings: in vivo, 72 h; how it was run: as §4
Plasma [19] = test: Cmax in healthy human plasma assessed as metabolite BAY 78-1788 Cmax at 80 mg, po administered as single ascending doses during 10 hrs overnight fasting state; assay type: ADME, organism-based; set-up: dose 80 mg, route oral; settings: in vivo
How it was run: (§5)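 Healthy Caucasian male volunteers, single oral dose with 240 ml water after a 10-h overnight fast. Heparinised venous blood was drawn predose and at 0.25–14 h. Plasma was stored frozen. Parent drug and metabolites M1–M3 were measured by LC/MS-MS (MRM, deuterated internal standard). Noncompartmental analysis gave Cmax observed, t1/2 = 0.693/kel (terminal regression) and MRT = AUMC/AUC. Values are geometric means.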

Plasma [20] = test: Ratio of AUC (0 to infinity) for metabolite BAY 78-1788 to AUC (0 to infinity) for compound in healthy human plasma at 40 mg, po administered as single dose for 3 days measured after 1 day; assay type: ADME, organism-based; settings: in vivo, 24 h; how it was run: as §2
Plasmodium falciparum = test: Antimalarial activity against Plasmodium falciparum K1 in human plasma assessed as inhibition of hypoxanthine uptake by intraerythrocytic malaria parasites by hypoxanthine incorporation assay; assay type: functional, organism-based
How it was run: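 K1 or TM90-C2A parasites were sorbitol-synchronized and cultured in RPMI 1640. Drug was diluted in drug-free human serum (0.04–40 ng/ml) or subject plasma was diluted twofold (8–8,192). Parasites were added at 2% hematocrit, 1% parasitemia (>95% rings), and [3H]hypoxanthine uptake was measured over 48 h. IC50 or ID50 came from concentration or dilution-response curves. Equivalent concentration = ID50 × IC50.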

Plasma [21] = test: Half-life in healthy human plasma assessed as metabolite BAY 78-1788 half-life at 80 mg, po administered as single ascending doses during 10 hrs overnight fasting state; assay type: ADME, organism-based; settings: in vivo; how it was run: as §5
Plasma [22] = test: Ratio of AUC (0 to infinity) for metabolite BAY 78-1788 to AUC (0 to infinity) for compound in healthy human plasma at 80 mg, po administered as single dose for 3 days measured after 1 day; assay type: ADME, organism-based; settings: in vivo, 24 h; how it was run: as §2
Plasma [23] = test: Cmax in healthy human plasma assessed as metabolite BAY 78-1788 Cmax at 80 mg, po administered as four 20 mg immediate release tablets daily for 3 days during 10 hrs overnight fasting state measured after 3 day; assay type: ADME, organism-based; set-up: dose 80 mg, route oral; settings: in vivo, 72 h; how it was run: as §4

Q: How did the Tmax (Plasma [1]) turn out when C[C@H]1[C@H](N2CCS(=O)(=O)CC2)O[C@@H]2O[C@]3(C)C[C@H](O)[C@H]4[C@H](C)CC[C@@H]1[C@@]24OO3 was run?
A: 2 h

Q: And the Ratio (Plasma [2])?
A: 0.65

Q: What about the Tmax (Plasma [3]) of the same compound?
A: 1.75 h

Q: And the Ratio (Plasma [4])?
A: 0.82

Q: What about the AUC (Plasma [5]) of the same compound?
A: 263 ng·h/mL

Q: And the AUC (Plasma [6])?
A: 379.9 ng·h/mL

Q: What about the Cmax (Plasma [7]) of the same compound?
A: 36.4 ng/mL

Q: What about the Cmax (Plasma [8]) of the same compound?
A: 40.6 ng/mL

Q: What about the t1/2 (Plasma [9]) of the same compound?
A: 1.31 h

Q: And the AUC (Plasma [10])?
A: 115.1 ng·h/mL

Q: What about the AUC (Plasma [11]) of the same compound?
A: 117.3 ng·h/mL

Q: And the AUC (Plasma [12])?
A: 302.4 ng·h/mL

Q: And the Tmax (Plasma [13])?
A: 2.5 h

Q: What about the Tmax (Plasma [14]) of the same compound?
A: 2 h

Q: What about the t1/2 (Plasma [15]) of the same compound?
A: 1.59 h

Q: What about the Cmax (Plasma [16]) of the same compound?
A: 87.2 ng/mL

Q: And the t1/2 (Plasma [17])?
A: 1.44 h

Q: What about the t1/2 (Plasma [18]) of the same compound?
A: 1.28 h

Q: And the Cmax (Plasma [19])?
A: 108.9 ng/mL

Q: And the Ratio (Plasma [20])?
A: 0.71

Q: And the IC50 (Plasmodium falciparum)?
A: 0.0257 µg/mL (≈ 0.0616 µM)

Q: And the t1/2 (Plasma [21])?
A: 1.36 h

Q: What about the Ratio (Plasma [22]) of the same compound?
A: 0.91

Q: And the Cmax (Plasma [23])?
A: 66.5 ng/mL
